Laboratory results taken from ChEMBL document CHEMBL4138242, “Synthesis and antibacterial evaluation of novel cationic chalcone derivatives possessing broad spectrum antibacterial activity” (Eur J Med Chem, 2018).
Active and inactive are the calls of the source. The rule behind the calls is not given here.

Tests used:
[1] = system: Staphylococcus aureus; test: Antibacterial activity against Staphylococcus aureus ATCC 29213 after 16 to 20 hrs by broth microdilution method; type: functional
How it was run: (§1)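 Broth microdilution per CLSI. Bacteria grown 4-6 h (about 10⁸ CFU/mL), then diluted to about 10⁶ CFU/mL. Medium: Mueller-Hinton broth, except Luria-Bertani broth for E. coli. Compounds in sterile water, twofold series 256-0.5 µg/mL, mixed 1:1 with inoculum, 37 °C for 16-20 h. MIC is the lowest concentration without visible growth. Duplicate wells; experiment repeated at least twice.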

[2] = system: Enterococcus faecalis; test: Antibacterial activity against Enterococcus faecalis ATCC 29212 after 16 to 20 hrs by broth microdilution method; type: functional; how it was run: as §1
[3] = system: Escherichia coli; test: Antibacterial activity against Escherichia coli ATCC 25922 after 16 to 20 hrs by broth microdilution method; type: functional; how it was run: as §1
[4] = system: Salmonella enterica; test: Antibacterial activity against Salmonella enterica ATCC 13076 after 16 to 20 hrs by broth microdilution method; type: functional; how it was run: as §1
[5] = Hemolytic activity in sheep RBC after 1 hr; type: ADME, cell-based, Ovis aries, Erythrocyte; conditions: sheep red blood cells (erythrocytes)
How it was run: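 Sheep red blood cells (150 µL suspension) mixed with 50 µL of compound dilutions (5120-10 µg/mL), 1 h at 37 °C, then centrifuged. Supernatant read at 540 nm. Percent hemolysis calculated relative to RBC-only control (0%) and 0.1% Triton X-100 (100%).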

[6] = system: Staphylococcus aureus; test: Antibacterial activity against methicillin-resistant Staphylococcus aureus clinical isolate 1105183 cono7 after 16 to 20 hrs by broth microdilution method; type: functional
How it was run: (§2)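 CLSI broth microdilution in Mueller-Hinton broth. A 4-6 h culture was diluted to about 10⁶ CFU/mL and mixed 1:1 with compound dilutions prepared at 256 to 0.5 µg/mL from aqueous stocks. Plates were incubated at 37 °C for 16-20 h and read visually for MIC. Each concentration was run in duplicate, and the experiment was repeated at least twice. Vancomycin and meropenem were comparators.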

[7] = system: Staphylococcus aureus; test: Antibacterial activity against methicillin-resistant Staphylococcus aureus clinical isolate 20130911034sau after 16 to 20 hrs by broth microdilution method; type: functional; how it was run: as §2
[8] = system: Staphylococcus aureus; test: Antibacterial activity against methicillin-resistant Staphylococcus aureus clinical isolate 0831010 after 16 to 20 hrs by broth microdilution method; type: functional; how it was run: as §2
[9] = system: Staphylococcus aureus; test: Antibacterial activity against methicillin-resistant Staphylococcus aureus clinical isolate 1104060 after 16 to 20 hrs by broth microdilution method; type: functional; how it was run: as §2
[10] = system: Staphylococcus aureus; test: Antibacterial activity against methicillin-resistant Staphylococcus aureus clinical isolate 20131012632sau after 16 to 20 hrs by broth microdilution method; type: functional; how it was run: as §2
[11] = system: Staphylococcus aureus; test: Antibacterial activity against methicillin-resistant Staphylococcus aureus clinical isolate 1207007 after 16 to 20 hrs by broth microdilution method; type: functional; how it was run: as §2
[12] = system: Staphylococcus aureus; test: Antibacterial activity against methicillin-resistant Staphylococcus aureus clinical isolate 1-may after 16 to 20 hrs by broth microdilution method; type: functional; how it was run: as §2
[13] = system: Staphylococcus aureus; test: Antibacterial activity against methicillin-resistant Staphylococcus aureus clinical isolate 0906202 after 16 to 20 hrs by broth microdilution method; type: functional; how it was run: as §2
[14] = system: Staphylococcus aureus; test: Antibacterial activity against methicillin-resistant Staphylococcus aureus clinical isolate 1208143 after 16 to 20 hrs by broth microdilution method; type: functional; how it was run: as §2
[15] = system: Klebsiella pneumoniae; test: Antibacterial activity against drug-resistant carbapenemase producing Klebsiella pneumoniae clinical isolate KP-14-8 after 16 to 20 hrs by broth microdilution method; type: functional; how it was run: as §2
[16] = system: Klebsiella pneumoniae; test: Antibacterial activity against drug-resistant carbapenemase producing Klebsiella pneumoniae clinical isolate KP-13-45 after 16 to 20 hrs by broth microdilution method; type: functional; how it was run: as §2
[17] = system: Klebsiella pneumoniae; test: Antibacterial activity against drug-resistant carbapenemase producing Klebsiella pneumoniae clinical isolate KP-14-3 after 16 to 20 hrs by broth microdilution method; type: functional; how it was run: as §2
[18] = system: Klebsiella pneumoniae; test: Antibacterial activity against drug-resistant carbapenemase producing Klebsiella pneumoniae clinical isolate KP-14-1 after 16 to 20 hrs by broth microdilution method; type: functional; how it was run: as §2
[19] = system: Klebsiella pneumoniae; test: Antibacterial activity against drug-resistant carbapenemase producing Klebsiella pneumoniae clinical isolate KP-14-4 after 16 to 20 hrs by broth microdilution method; type: functional; how it was run: as §2
[20] = system: Klebsiella pneumoniae; test: Antibacterial activity against drug-resistant carbapenemase producing Klebsiella pneumoniae clinical isolate KP-13-54 after 16 to 20 hrs by broth microdilution method; type: functional; how it was run: as §2
[21] = system: Klebsiella pneumoniae; test: Antibacterial activity against drug-resistant carbapenemase producing Klebsiella pneumoniae clinical isolate KP-14-2 after 16 to 20 hrs by broth microdilution method; type: functional; how it was run: as §2
[22] = system: Klebsiella pneumoniae; test: Antibacterial activity against drug-resistant carbapenemase producing Klebsiella pneumoniae clinical isolate EC-13-23 after 16 to 20 hrs by broth microdilution method; type: functional; how it was run: as §2
[23] = system: Klebsiella pneumoniae; test: Antibacterial activity against drug-resistant carbapenemase producing Klebsiella pneumoniae clinical isolate KP-14-5 after 16 to 20 hrs by broth microdilution method; type: functional; how it was run: as §2
[24] = system: Klebsiella pneumoniae; test: Antibacterial activity against drug-resistant carbapenemase producing Klebsiella pneumoniae clinical isolate KP-13-55 after 16 to 20 hrs by broth microdilution method; type: functional; how it was run: as §2
[25] = system: Klebsiella pneumoniae; test: Antibacterial activity against drug-resistant carbapenemase producing Klebsiella pneumoniae clinical isolate KP-14-45 after 16 to 20 hrs by broth microdilution method; type: functional; how it was run: as §2
[26] = system: Klebsiella pneumoniae; test: Antibacterial activity against drug-resistant carbapenemase producing Klebsiella pneumoniae clinical isolate KP-14-18 after 16 to 20 hrs by broth microdilution method; type: functional; how it was run: as §2
[27] = system: Escherichia coli; test: Antibacterial activity against drug-resistant NDM1 producing Escherichia coli clinical isolate EC-13-49 after 16 to 20 hrs by broth microdilution method; type: functional; how it was run: as §2
[28] = system: Escherichia coli; test: Antibacterial activity against drug-resistant NDM1 producing Escherichia coli clinical isolate Ecl-14-58 after 16 to 20 hrs by broth microdilution method; type: functional; how it was run: as §2
[29] = system: Escherichia coli; test: Antibacterial activity against drug-resistant NDM1 producing Escherichia coli clinical isolate KP-13-58 after 16 to 20 hrs by broth microdilution method; type: functional; how it was run: as §2
[30] = system: Escherichia coli; test: Antibacterial activity against drug-resistant NDM1 producing Escherichia coli clinical isolate Ecl-13-62 after 16 to 20 hrs by broth microdilution method; type: functional; how it was run: as §2
[31] = system: Escherichia coli; test: Antibacterial activity against drug-resistant NDM1 producing Escherichia coli clinical isolate EC-14-54 after 16 to 20 hrs by broth microdilution method; type: functional; how it was run: as §2
[32] = system: Escherichia coli; test: Antibacterial activity against drug-resistant NDM1 producing Escherichia coli clinical isolate Ecl-14-59 after 16 to 20 hrs by broth microdilution method; type: functional; how it was run: as §2
[33] = system: Escherichia coli; test: Antibacterial activity against drug-resistant NDM1 producing Escherichia coli clinical isolate EA-14-61 after 16 to 20 hrs by broth microdilution method; type: functional; how it was run: as §2
[34] = system: Escherichia coli; test: Antibacterial activity against drug-resistant NDM1 producing Escherichia coli clinical isolate Ecl-14-56 after 16 to 20 hrs by broth microdilution method; type: functional; how it was run: as §2
[35] = system: Escherichia coli; test: Antibacterial activity against drug-resistant NDM1 producing Escherichia coli clinical isolate 1460 after 16 to 20 hrs by broth microdilution method; type: functional; how it was run: as §2
[36] = system: Escherichia coli; test: Antibacterial activity against drug-resistant NDM1 producing Escherichia coli clinical isolate SM-15-84 after 16 to 20 hrs by broth microdilution method; type: functional; how it was run: as §2
[37] = system: Escherichia coli; test: Antibacterial activity against drug-resistant NDM1 producing Escherichia coli clinical isolate CF-15-61 after 16 to 20 hrs by broth microdilution method; type: functional; how it was run: as §2
[38] = system: Escherichia coli; test: Antibacterial activity against drug-resistant NDM1 producing Escherichia coli clinical isolate CF-13-61 after 16 to 20 hrs by broth microdilution method; type: functional; how it was run: as §2
[39] = system: Staphylococcus aureus; test: Induction of cytoplasmic membrane depolarization in Staphylococcus aureus ATCC 29213 at 10 to 20 ug/ml measured every 2 mins for 12 mins by DiSC35 dye-based fluorescence assay; type: functional, organism-based
How it was run: (§3)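 Mid-log cells (~10⁸ CFU/mL) were suspended in PBS (S. aureus) or HEPES/glucose/KCl with EDTA (E. coli). They were preloaded with DiSC3(5) for 30 min (S. aureus) or 40 min (E. coli), and baseline fluorescence was read for 8 min. Compound was added to 20 µg/mL final, and fluorescence (ex 622/em 670 nm) was read every 2 min for 12 min. Water served as control.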

[40] = system: Escherichia coli; test: Induction of cytoplasmic membrane depolarization in Escherichia coli ATCC 25922 at 10 to 20 ug/ml measured every 2 mins for 12 mins by DiSC35 dye-based fluorescence assay; type: functional, organism-based; how it was run: as §3
[41] = system: Staphylococcus aureus; test: Induction of inner membrane permeabilization in Staphylococcus aureus ATCC 29213 at 10 to 20 ug/ml measured every 2 mins for 12 mins by propidium iodide staining-based fluorescence assay; type: functional, organism-based
How it was run: (§4)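 Mid-log cells (~10⁸ CFU/mL) were suspended in PBS (S. aureus) or HEPES/glucose/KCl (E. coli). They were preincubated with propidium iodide for 30 min (S. aureus) or 40 min (E. coli), and baseline fluorescence was read for 8 min. Compound was added to 20 µg/mL final, and fluorescence (ex 535/em 617 nm) was read every 2 min for 12 min.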

[42] = system: Escherichia coli; test: Induction of inner membrane permeabilization in Escherichia coli ATCC 25922 at 10 to 20 ug/ml measured every 2 mins for 12 mins by propidium iodide staining-based fluorescence assay; type: functional, organism-based; how it was run: as §4

`CCCCCCCC[N+](C)(C)CC(=O)Nc1ccc(C(=O)/C=C/c2ccc(C)cc2)cc1.[Cl-]` gave an MIC [1] of 1 µg/mL, an MIC [2] of 1 µg/mL and an MIC [3] of 4 µg/mL. It also gave an MIC [4] of 8 µg/mL, an HC50 at 1 h [5] of 153 µg/mL and an MIC [6] of 1 µg/mL. For the same compound, the MIC [7] was 0.5 µg/mL, the MIC [8] was 0.5 µg/mL and the MIC [9] was 4 µg/mL. The MIC [10] was 2 µg/mL, the MIC [11] was 0.5 µg/mL and the MIC [12] was 1 µg/mL. The MIC [13] was 4 µg/mL, the MIC [14] was 2 µg/mL and the MIC [15] was 4 µg/mL. For the same compound, the MIC [16] was 4 µg/mL, the MIC [17] was 8 µg/mL and the MIC [18] was 8 µg/mL. The MIC [19] was 4 µg/mL, the MIC [20] was 8 µg/mL and the MIC [21] was 16 µg/mL. For the same compound, the MIC [22] was 4 µg/mL, the MIC [23] was 4 µg/mL and the MIC [24] was 16 µg/mL. It also gave an MIC [25] of 4 µg/mL, an MIC [26] of 16 µg/mL and an MIC [27] of 4 µg/mL. The MIC [28] was 4 µg/mL, the MIC [29] was 2 µg/mL and the MIC [30] was 8 µg/mL. The MIC [31] was 8 µg/mL, the MIC [32] was 4 µg/mL and the MIC [33] was 4 µg/mL. It also gave an MIC [34] of 4 µg/mL, an MIC [35] of 8 µg/mL and an MIC [36] of 1 µg/mL. The MIC [37] was 4 µg/mL, the MIC [38] was 32 µg/mL and the Activity [39] was “Active”. For the same compound, the Activity [40] was “Active”, the Activity [41] was “Active” and the Activity [42] was “Active”.
